Source: ChEMBL document CHEMBL4196102, “Yeast Chemogenomic Profiling Reveals Iron Chelation To Be the Principle Cell Inhibitory Mode of Action of Gossypol” (J Med Chem, 2018)
Activity calls are given as the source filed them. The rule behind the calls is not given here.

What was measured:
Assay type in all cases: functional, organism-based
Saccharomyces cerevisiae [1] = assay: Growth inhibition of Saccharomyces cerevisiae harboring FTR1 deletion mutant at 400 uM measured for 11 hrs by HOP assay
How it was run: (§1)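 Pooled homozygous (HOP) or heterozygous (HIP) deletion collections were profiled at 400 µM in two independent experiments, with strain sensitivity read from barcode abundance. Hits were retested as individual log-phase strains in YPD with serial compound dilutions, start OD600 0.01 and 2% DMSO. OD600 was read at 11 h and fitted by logistic regression against HO/YDL227C as wild-type reference.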

Saccharomyces cerevisiae [2] = assay: Growth inhibition of Saccharomyces cerevisiae harboring GRX6 deletion mutant at 400 uM measured for 11 hrs by HOP assay; how it was run: as §1
Saccharomyces cerevisiae [3] = assay: Growth inhibition of Saccharomyces cerevisiae harboring CCC2 deletion mutant at 400 uM measured for 11 hrs by HOP assay; how it was run: as §1
Saccharomyces cerevisiae [4] = assay: Growth inhibition of Saccharomyces cerevisiae harboring FET3 deletion mutant at 400 uM measured for 11 hrs by HOP assay; how it was run: as §1
Saccharomyces cerevisiae [5] = assay: Growth inhibition of wild type Saccharomyces cerevisiae BY4743 at 500 uM measured for 15 hrs in presence of Fe2+
Saccharomyces cerevisiae [6] = assay: Growth inhibition of Saccharomyces cerevisiae harboring PIB2 deletion mutant at 400 uM measured for 11 hrs by HIP assay; how it was run: as §1
Saccharomyces cerevisiae [7] = assay: Growth inhibition of Saccharomyces cerevisiae harboring GEF1 deletion mutant at 400 uM measured for 11 hrs by HOP assay; how it was run: as §1
Saccharomyces cerevisiae [8] = assay: Growth inhibition of wild type Saccharomyces cerevisiae BY4743 at 100 uM measured for 15 hrs in presence of Fe2+

SMILES	growth inhibition (GI) (Saccharomyces cerevisiae [1])	growth inhibition (GI) (Saccharomyces cerevisiae [2])	growth inhibition (GI) (Saccharomyces cerevisiae [3])	growth inhibition (GI) (Saccharomyces cerevisiae [4])	growth inhibition (GI) (Saccharomyces cerevisiae [5])	growth inhibition (GI) (Saccharomyces cerevisiae [6])	growth inhibition (GI) (Saccharomyces cerevisiae [7])	growth inhibition (GI) (Saccharomyces cerevisiae [8])
Cc1cc2c(C(C)C)c(O)c(O)c(C=O)c2c(O)c1-c1c(C)cc2c(C(C)C)c(O)c(O)c(C=O)c2c1O	Active	Active	Active	Active	inactive	inactive	Active	
O=C(O)c1ccc(-n2nc(-c3ccccc3O)nc2-c2ccccc2O)cc1				Active			inactive	inactive
